The results in this text go back to ChEMBL document CHEMBL3045286, “Citrus limonoids and their semisynthetic derivatives as antifeedant agents against Spodoptera frugiperda larvae. A structure-activity relationship study” (2002).

The structures appear in SMILES notation.

The test system of this assay is Spodoptera frugiperda. In words: Antifeedant activity against larvae of Spodoptera frugiperda (fall armyworm) at 100 ppm measured every 30 min for 8 hr by binary choice assay relative to control. In kind it is functional. The method, boiled down:
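Final-stadium larvae aged […], reared on wheatgerm diet, starved 2 h, then held singly in Petri dishes with control and treatment glass-fiber disks (2.1 cm). All disks carried 100 µL of 0.05 M sucrose. Treatment disks received compound in acetone and control disks acetone alone; disks were dried and weighed before and after. Ten larvae per compound. Feeding index = [(C − T)/(C + T)]%, mean ± SEM, Wilcoxon matched-pairs test.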

`CC(=O)O/N=C1\C[C@H]2C(C)(C)O[C@H]3CC(=O)OC[C@]32[C@H]2CC[C@@]3(C)[C@@H](c4ccoc4)OC(=O)[C@H]4O[C@]43[C@]12C` [LIMONIN-7-OXIME ACETATE] came in with an AFI of 45%.

As to `CC1(C)OC(=O)CC[C@]2(C)[C@H]3CC[C@@]4(C)[C@@H](c5ccoc5)OC(=O)[C@H]5O[C@]54[C@]3(C)C(=O)C[C@@H]12` [1,2-DIDEHYDRO-OBACUNONE], the AFI amounted to 53%.

As to `CC1(C)O[C@H]2CC(=O)OC[C@]23[C@H]2CC[C@@]4(C)[C@@H](c5ccoc5)OC(=O)[C@H]5O[C@]54[C@]2(C)[C@H](O)C[C@@H]13` [LIMONOL], the AFI was determined as 68%.

For `CC(=O)O[C@H]1C[C@H]2C(C)(C)O[C@H]3CC(=O)OC[C@]32[C@H]2CC[C@@]3(C)[C@@H](c4ccoc4)OC(=O)[C@H]4O[C@]43[C@]12C` [EPI-LIMONYL ACETATE], the AFI was determined as 26%.

The molecule `CC1(C)O[C@H]2CC(=O)OC[C@]23[C@H]2CC[C@@]4(C)[C@H](c5ccoc5)OC(=O)[C@H]5O[C@]54[C@]2(C)C(=O)C[C@@H]13` [LIMONIN] yielded an AFI of 87%.

In turn, `CC(=O)O[C@H]1CC(=O)OC(C)(C)[C@@H]2C[C@@H](O)[C@]3(C)[C@H](CC[C@@]4(C)[C@@H](c5ccoc5)OC(=O)[C@H]5O[C@@]534)[C@@]12C` [7-ALPHA-NOMILOL] gave an AFI of 46%.

As to `CC1(C)OC(=O)C=C[C@]2(C)[C@H]3CC[C@@]4(C)[C@@H](c5ccoc5)OC(=O)[C@H]5O[C@]54[C@]3(C)/C(=N/O)C[C@@H]12` [OBACUNONE-7-OXIME], the AFI worked out at 25%.

On to `CC(=O)O/N=C1\C[C@H]2C(C)(C)OC(=O)C[C@H](OC(C)=O)[C@]2(C)[C@H]2CC[C@@]3(C)[C@@H](c4ccoc4)OC(=O)[C@H]4O[C@]43[C@]12C` [NOMILIN-7-OXIME ACETATE], for which the AFI is 41%.

Take `CC(=O)O[C@H]1CC(=O)OC(C)(C)[C@@H]2C[C@H](OC(C)=O)[C@]3(C)[C@H](CC[C@@]4(C)[C@@H](c5ccoc5)OC(=O)[C@H]5O[C@@]534)[C@@]12C` [7-BETA-NOMILYL ACETATE]: the AFI was found to be 46%.

`CC1(C)OC(=O)C=C[C@]2(C)[C@H]3CC[C@@]4(C)[C@@H](c5ccoc5)OC(=O)[C@H]5O[C@]54[C@]3(C)[C@H](O)C[C@@H]12` [7-ALPHA-OBACUNOL] had an AFI of 53%.

Molecule `CO/N=C1\C[C@H]2C(C)(C)OC(=O)C=C[C@]2(C)[C@H]2CC[C@@]3(C)[C@@H](c4ccoc4)OC(=O)[C@H]4O[C@]43[C@]12C` [OBACUNONE-7-METHOXIME] displayed an AFI of 29%.

`CC(=O)O[C@@H]1C[C@H]2C(C)(C)O[C@H]3CC(=O)OC[C@]32[C@H]2CC[C@@]3(C)[C@@H](c4ccoc4)OC(=O)[C@H]4O[C@]43[C@@]21C` [LIMONYL ACETATE] returned an AFI of 45%.

For the molecule `CC(=O)O[C@H]1CC(=O)OC(C)(C)[C@@H]2C[C@H](O)[C@]3(C)[C@H](CC[C@@]4(C)[C@@H](c5ccoc5)OC(=O)[C@H]5O[C@@]534)[C@@]12C` [7-BETA-NOMILOL], the AFI came out at 35%.

The molecule `CC(=O)O[C@H]1CC(=O)OC(C)(C)[C@@H]2C/C(=N\O)[C@]3(C)[C@H](CC[C@@]4(C)[C@@H](c5ccoc5)OC(=O)[C@H]5O[C@]543)[C@@]12C` [NOMILIN-7-OXIME] returned an AFI of 35%.

As to `CC(=O)O/N=C1\C[C@H]2C(C)(C)OC(=O)C=C[C@]2(C)[C@H]2CC[C@@]3(C)[C@@H](c4ccoc4)OC(=O)[C@H]4O[C@]43[C@]12C` [OBACUNONE-7-OXIME ACETATE], the AFI stood at 21%.

`CC1(C)O[C@H]2CC(=O)OC[C@]23[C@H]2CC[C@@]4(C)[C@@H]([C@@H]5CCOC5)OC(=O)[C@H]5O[C@]54[C@]2(C)C(=O)C[C@@H]13` [PERHYDROLIMONIN] displayed an AFI of 29%.

For the molecule `CO/N=C1\C[C@H]2C(C)(C)O[C@H]3CC(=O)OC[C@]32[C@H]2CC[C@@]3(C)[C@@H](c4ccoc4)OC(=O)[C@H]4O[C@]43[C@]12C` [LIMONIN-7-METHOXIME], the AFI stood at 76%.

In turn, `CC1(C)O[C@H]2CC(=O)OC[C@]23[C@H]2CC[C@@]4(C)[C@@H]([C@H]5CCOC5)OC(=O)[C@H]5O[C@]54[C@]2(C)C(=O)C[C@@H]13` [EPI-PERHYDROLIMONIN] registered an AFI of 45%.

In turn, `CC1(C)OC(=O)C=C[C@]2(C)[C@H]3CC[C@@]4(C)[C@@H](c5ccoc5)OC(=O)[C@H]5O[C@]54[C@]3(C)[C@@H](O)C[C@@H]12` [7-BETA-OBACUNOL] yielded an AFI of 35%.

As for `CC1(C)O[C@H]2CC(=O)OC[C@]23[C@H]2CC[C@@]4(C)[C@@H](c5ccoc5)OC(=O)[C@H]5O[C@]54[C@]2(C)[C@@H](O)C[C@@H]13` [EPILIMONOL], the AFI is listed as 56%.

As for `CC(=O)O[C@H]1C[C@H]2C(C)(C)OC(=O)C=C[C@]2(C)[C@H]2CC[C@@]3(C)[C@@H](c4ccoc4)OC(=O)[C@H]4O[C@]43[C@]12C` [7-BETA-OBACUNYL ACETATE], the AFI is 26%.

In turn, `CC(=O)O[C@H]1CC(=O)OC(C)(C)[C@@H]2CC(=O)[C@]3(C)[C@H](CC[C@@]4(C)[C@@H](c5ccoc5)OC(=O)[C@H]5O[C@]543)[C@@]12C` [NOMILIN] returned an AFI of 56%.

With `CC1(C)OC(=O)C=C[C@]2(C)[C@H]3CC[C@@]4(C)[C@H](c5ccoc5)OC(=O)[C@H]5O[C@]54[C@]3(C)C(=O)C[C@@H]12` [OBACUNONE], the AFI is 68%.

The molecule `CC(=O)O[C@@H]1C[C@H]2C(C)(C)OC(=O)C=C[C@]2(C)[C@H]2CC[C@@]3(C)[C@@H](c4ccoc4)OC(=O)[C@H]4O[C@]43[C@@]21C` [7-ALPHA-OBACUNYL ACETATE] showed an AFI of 24%.

For the molecule `CO/N=C1\C[C@H]2C(C)(C)OC(=O)C[C@H](OC(C)=O)[C@]2(C)[C@H]2CC[C@@]3(C)[C@@H](c4ccoc4)OC(=O)[C@H]4O[C@]43[C@]12C` [NOMILIN-7-METHOXIME], the AFI is reported as 38%.

`CC1(C)O[C@H]2CC(=O)OC[C@]23[C@H]2CC[C@@]4(C)[C@@H](c5ccoc5)OC(=O)[C@H]5O[C@]54[C@]2(C)/C(=N/O)C[C@@H]13` [LIMONIN-7-OXIME] registered an AFI of 68%.
